According to ChEMBL document CHEMBL1765024, “Fluorescent cyclin-dependent kinase inhibitors block the proliferation of human breast cancer cells” (Bioorg Med Chem, 2011):
Activity calls are given as the source filed them. No cut-off for these calls is given here.

Experiments:
[1] = Antiproliferative activity against human CL 10.3 cells expressing p-glycoprotein after 72 hrs by WST-1 assay; type: functional, cell-based
How it was run: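 MCF-7 and its P-glycoprotein-overexpressing MDR subline CL 10.3 were grown in DMEM with 10% heat-inactivated FBS. Compounds in DMSO were serially diluted in medium and given to cells for 72 h. Read-out was WST-1 reduction (450 nm, 630 nm reference). IC50 interpolated from log concentration versus fraction surviving; mean (SEM) of triplicates. Ratio is CL 10.3 IC50 over MCF-7 IC50.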

[2] = molecular target: T1, Cyclin-dependent kinase 5/CDK5 activator 1 (Homo sapiens) (UniProt Q00535+Q15078); details: at 0.1 µM
T1 sequence (Q00535 whole entry): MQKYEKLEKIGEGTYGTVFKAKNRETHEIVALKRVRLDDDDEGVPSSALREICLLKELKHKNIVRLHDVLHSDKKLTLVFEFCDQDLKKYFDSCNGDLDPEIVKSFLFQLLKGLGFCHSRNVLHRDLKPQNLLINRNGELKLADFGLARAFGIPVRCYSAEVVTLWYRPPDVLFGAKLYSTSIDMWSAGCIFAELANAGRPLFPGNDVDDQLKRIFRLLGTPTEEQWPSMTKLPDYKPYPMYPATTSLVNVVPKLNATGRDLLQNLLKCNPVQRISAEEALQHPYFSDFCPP
T1 sequence (Q15078 99-307 partner limits assumed): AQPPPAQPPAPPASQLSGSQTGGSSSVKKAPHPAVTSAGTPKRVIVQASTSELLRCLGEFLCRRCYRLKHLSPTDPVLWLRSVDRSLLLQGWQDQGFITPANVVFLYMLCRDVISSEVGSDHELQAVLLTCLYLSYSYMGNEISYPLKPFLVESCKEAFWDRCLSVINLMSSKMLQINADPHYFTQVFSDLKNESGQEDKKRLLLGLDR

[3] = molecular target: Cyclin-dependent kinase 7/ cyclin H (Homo sapiens) (UniProt P51946+P50613); assay: Inhibition of human CDK7/cyclinH/MAT1 at 0.1 uM after 40 mins relative to control; type: protein-complex assay
How it was run: (§1)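 Radiometric screen at 100 nM compound against purified human CDK/cyclin (5–10 mU). Incubation 40 min at room temperature, stopped with phosphoric acid. Read by filtermat scintillation. Activity expressed as % of control, N = 2.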

MDA-MB-231 [4] = assay: Antiproliferative activity against estrogen receptor-deficient human MDA-MB-231 cells at 100 uM after 48 hrs by WST-1 assay; type: functional, cell-based
How it was run: (§2)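 Cells seeded at 3000/well in DMEM with 10% FBS and left 24 h, then given compound from DMSO stock diluted in medium at 100 µM. Survival read by WST-1 48 h after addition: 2–3 h incubation, absorbance at 450 nm with 630 nm reference; triplicate experiments.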

[5] = molecular target: CDK3/cyclin E (Homo sapiens) (UniProt P24864+O96020+Q00526); assay: Inhibition of human CDK3/cyclin E at 0.1 uM after 40 mins relative to control; type: protein-complex assay; how it was run: as §1
Sequence of CDK3/cyclin E (Homo sapiens) (O96020 whole entry, looked up): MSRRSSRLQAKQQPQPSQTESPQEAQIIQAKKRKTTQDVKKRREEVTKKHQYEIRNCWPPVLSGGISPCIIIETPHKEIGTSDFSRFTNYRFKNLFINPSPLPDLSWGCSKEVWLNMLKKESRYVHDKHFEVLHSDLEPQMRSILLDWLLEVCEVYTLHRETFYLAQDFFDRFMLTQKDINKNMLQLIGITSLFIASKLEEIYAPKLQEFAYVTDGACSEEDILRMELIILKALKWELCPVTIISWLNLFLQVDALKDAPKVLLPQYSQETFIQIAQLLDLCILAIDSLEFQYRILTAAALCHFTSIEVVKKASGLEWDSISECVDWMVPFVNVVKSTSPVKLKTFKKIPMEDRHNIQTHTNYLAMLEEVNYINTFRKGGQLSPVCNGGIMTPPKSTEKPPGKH
Sequence of CDK3/cyclin E (Homo sapiens) (P24864 whole entry, looked up): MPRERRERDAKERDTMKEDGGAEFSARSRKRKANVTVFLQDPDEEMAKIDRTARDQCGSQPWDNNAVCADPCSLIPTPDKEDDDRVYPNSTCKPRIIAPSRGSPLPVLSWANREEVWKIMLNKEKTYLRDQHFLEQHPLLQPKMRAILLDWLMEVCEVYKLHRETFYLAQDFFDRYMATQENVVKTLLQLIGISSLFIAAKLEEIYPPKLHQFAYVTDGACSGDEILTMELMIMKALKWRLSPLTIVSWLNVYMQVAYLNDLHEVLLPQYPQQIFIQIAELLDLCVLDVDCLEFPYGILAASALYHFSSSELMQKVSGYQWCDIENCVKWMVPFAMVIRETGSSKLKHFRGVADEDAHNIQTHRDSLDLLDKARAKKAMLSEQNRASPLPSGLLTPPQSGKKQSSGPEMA
Sequence of CDK3/cyclin E (Homo sapiens) (Q00526 whole entry, looked up): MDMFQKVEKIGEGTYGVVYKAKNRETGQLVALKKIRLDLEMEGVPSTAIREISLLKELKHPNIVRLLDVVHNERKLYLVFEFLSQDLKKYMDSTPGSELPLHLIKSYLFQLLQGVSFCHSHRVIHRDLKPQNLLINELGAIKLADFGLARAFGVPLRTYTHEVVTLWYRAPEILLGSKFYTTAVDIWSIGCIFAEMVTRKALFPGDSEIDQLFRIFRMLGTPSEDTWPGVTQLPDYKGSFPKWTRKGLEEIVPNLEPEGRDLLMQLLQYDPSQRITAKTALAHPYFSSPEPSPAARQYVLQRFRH

[6] = molecular target: T1, Cyclin-dependent kinase 5/CDK5 activator 1 (Homo sapiens); details: at 0.1 µM; remark: listed apart in the source
MDA-MB-231 [7] = assay: Antiproliferative activity against estrogen receptor-deficient human MDA-MB-231 cells after 48 hrs by WST-1 assay; type: functional, cell-based; details: MDA-MB-231, 48 h
How it was run: (§3)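 Cells seeded at 3000/well in DMEM with 10% FBS and left 24 h. Compounds in DMSO were serially diluted in medium (1–100 µM) and added in triplicate. WST-1 was read 48 h after addition: 2–3 h incubation, absorbance at 450 nm with 630 nm reference. IC50 interpolated from log concentration versus fraction surviving; mean (SEM) of triplicate experiments.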

[8] = molecular target: CDK9/cyclin T1 (Homo sapiens) (UniProt O60563+P50750); assay: Inhibition of at human CDK9/cyclin T1 at 0.1 uM after 40 mins relative to control; type: protein-complex assay; how it was run: as §1
MCF7 [9] = assay: Antiproliferative activity against human MCF7 cells expressing estrogen receptor at 100 uM after 48 hrs by WST-1 assay; type: functional, cell-based; how it was run: as §2
MDA-MB-231 [10] = assay: Induction of apoptosis in human MDA-MB-231 cells assessed as reduction of cdc2 phosphorylation at T161 catalytic site at 10 uM after 24 hrs by Western blot analysis; type: functional, cell-based
How it was run: (§4)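 MDA-MB-231 cells were treated with 10 µM compound for 1, 3, 6, 12 and 24 h and lysed. Equal protein was resolved by 10% SDS–PAGE and immunoblotted for phospho-cdc2 (T161, Y15), cdc2 and cyclin B, with actin as loading standard and ECL detection.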

MCF7 [11] = assay: Antiproliferative activity against human MCF7 cells expressing estrogen receptor after 48 hrs by WST-1 assay; type: functional, cell-based; details: MCF7, 48 h; how it was run: as §3
[12] = molecular target: Cyclin-dependent kinase 1/cyclin B1 (Homo sapiens) (UniProt P06493+P14635); details: at 0.1 µM
Sequence of Cyclin-dependent kinase 1/cyclin B1 (Homo sapiens) (P06493 whole entry, looked up): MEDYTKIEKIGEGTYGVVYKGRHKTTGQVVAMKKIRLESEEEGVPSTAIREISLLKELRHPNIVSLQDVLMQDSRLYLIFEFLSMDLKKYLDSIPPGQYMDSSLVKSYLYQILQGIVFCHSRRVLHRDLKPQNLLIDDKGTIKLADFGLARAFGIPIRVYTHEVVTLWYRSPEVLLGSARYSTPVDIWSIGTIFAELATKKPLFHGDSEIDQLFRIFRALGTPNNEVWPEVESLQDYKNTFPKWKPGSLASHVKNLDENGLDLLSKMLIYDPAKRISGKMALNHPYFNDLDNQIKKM
Sequence of Cyclin-dependent kinase 1/cyclin B1 (Homo sapiens) (P14635 whole entry, looked up): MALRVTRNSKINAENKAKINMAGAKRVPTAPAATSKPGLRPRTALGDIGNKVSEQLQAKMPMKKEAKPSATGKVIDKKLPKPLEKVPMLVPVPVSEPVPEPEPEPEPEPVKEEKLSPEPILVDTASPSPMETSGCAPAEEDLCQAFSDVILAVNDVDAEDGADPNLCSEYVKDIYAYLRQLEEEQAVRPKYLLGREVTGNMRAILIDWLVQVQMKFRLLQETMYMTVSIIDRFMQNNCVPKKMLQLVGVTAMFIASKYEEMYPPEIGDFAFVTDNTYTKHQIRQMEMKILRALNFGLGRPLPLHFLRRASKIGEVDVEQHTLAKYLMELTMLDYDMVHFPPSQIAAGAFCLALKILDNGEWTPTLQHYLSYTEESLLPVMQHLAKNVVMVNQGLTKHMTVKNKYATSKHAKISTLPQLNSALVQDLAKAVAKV

MDA-MB-231 [13] = assay: Induction of apoptosis in human MDA-MB-231 cells assessed as reduction of cdc2 phosphorylation at Y15 regulatory site at 10 uM after 24 hrs by Western blot analysis; type: functional, cell-based; how it was run: as §4
MCF7 [14] = assay: Induction of apoptosis in human MCF7 cells assessed as necrotic cells at 10 uM after 24 hrs using annexinV-propidium iodide staining by flow cytometry (reference value: 12.09%); type: functional
MCF7 [15] = assay: Induction of apoptosis in human MCF7 cells assessed as late apoptotic cells at 10 uM after 24 hrs using annexinV-propidium iodide staining by flow cytometry (reference value: 13.35%); type: functional
MDA-MB-231 [16] = assay: Induction of apoptosis in human MDA-MB-231 cells assessed as decrease in cell number at 10 uM after 48 hrs using propidium iodide staining by confocal microscopic analysis; type: functional, cell-based
MDA-MB-231 [17] = assay: Induction of apoptosis in human MDA-MB-231 cells assessed as aberrant gross morphological changes at 10 uM after 48 hrs using propidium iodide staining by confocal microscopic analysis; type: functional, cell-based
MCF7 [18] = assay: Induction of apoptosis in human MCF7 cells assessed as viable cells at 10 uM after 24 hrs using annexinV-propidium iodide staining by flow cytometry (reference value: 70.32%); type: functional; details: MCF7, 24 h, read-out: Activity
MCF7 [19] = assay: Cell cycle arrest in human MCF7 cells assessed as accumulation at G2/M phase at 5 to 10 uM after 24 hrs using propidium iodide staining by flow cytometry; type: functional, cell-based
How it was run: (§5)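 Asynchronous cells were treated with 5 or 10 µM compound or DMSO for 24 h (also 16 and 40 h). They were trypsinized, washed in PBS and fixed/permeabilized in 70% ethanol. Staining was with RNase and propidium iodide for 30 min in the dark at room temperature, followed by flow cytometry. Phase percentages are given minus DMSO control; mean of triplicates.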

MCF7 [20] = assay: Cell cycle arrest in human MCF7 cells assessed as accumulation at G2/M phase at 5 to 10 uM after 16 to 40 hrs using propidium iodide staining by flow cytometry; type: functional, cell-based; how it was run: as §5
MDA-MB-231 [21] = assay: Induction of apoptosis in human MDA-MB-231 cells assessed as decrease in Bcl2 protein level at 10 uM after 48 hrs by Western blotting; type: functional, cell-based
How it was run: (§6)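 MDA-MB-231 cells were treated with vehicle or 10 µM compound for 48 h (and 72 h). Lysates were cleared and protein measured by BCA. Equal protein was run on 10% SDS–PAGE and transferred to PVDF, blocked in 5% milk overnight, and probed 2 h with anti-Bcl-2, Bax or PARP. HRP secondary was applied for 1 h, with ECL detection.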

MCF7 [22] = assay: Cell cycle arrest in human MCF7 cells assessed as accumulation at sub G1 phase at 5 to 10 uM after 24 hrs using propidium iodide staining by flow cytometry; type: functional, cell-based; how it was run: as §5
MDA-MB-231 [23] = assay: Induction of apoptosis in human MDA-MB-231 cells assessed as induction of PARP cleavage at 10 uM after 48 hrs by Western blotting; type: functional, cell-based; how it was run: as §6
MCF7 [24] = assay: Induction of apoptosis in human MCF7 cells assessed as early apoptotic cells at 10 uM after 24 hrs using annexinV-propidium iodide staining by flow cytometry (reference value: 4.24%); type: functional
MCF7 [25] = assay: Induction of apoptosis in human MCF7 cells assessed as decrease in cell number at 10 uM after 48 hrs using propidium iodide staining by confocal microscopic analysis; type: functional, cell-based
MDA-MB-231 [26] = assay: Cell cycle arrest in human MDA-MB-231 cells assessed as accumulation at sup G1 phase at 5 to 10 uM after 24 hrs using propidium iodide staining by flow cytometry; type: functional, cell-based; how it was run: as §5
MCF7 [27] = assay: Induction of apoptosis in human MCF7 cells assessed as aberrant gross morphological changes at 10 uM after 48 hrs using propidium iodide staining by confocal microscopic analysis; type: functional, cell-based
MDA-MB-231 [28] = assay: Cell cycle arrest in human MDA-MB-231 cells assessed as accumulation at G2/M phase at 5 to 10 uM after 16 to 40 hrs using propidium iodide staining by flow cytometry; type: functional, cell-based; how it was run: as §5
MDA-MB-231 [29] = assay: Induction of apoptosis in human MDA-MB-231 cells assessed as decrease in caspase 3 protein level at 10 uM after 48 hrs by Western blotting; type: functional, cell-based
MDA-MB-231 [30] = assay: Induction of apoptosis in human MDA-MB-231 cells assessed as decrease in caspase 7 protein level at 10 uM after 48 hrs by Western blotting; type: functional, cell-based
MDA-MB-231 [31] = assay: Cell cycle arrest in human MDA-MB-231 cells assessed as accumulation at G2/M phase at 5 to 10 uM after 24 hrs using propidium iodide staining by flow cytometry; type: functional, cell-based; how it was run: as §5
MDA-MB-231 [32] = assay: Induction of apoptosis in human MDA-MB-231 cells assessed as increase in Bax protein level at 10 uM after 48 hrs by Western blotting; type: functional, cell-based; how it was run: as §6
MDA-MB-231 [33] = assay: Induction of apoptosis in human MDA-MB-231 cells assessed as decrease in Bcl2 protein level at 40 uM after 48 hrs by Western blotting; type: functional, cell-based
How it was run: (§7)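 Cells treated with vehicle or compound, then lysed in NP-40/Triton X-100 buffer with protease and phosphatase inhibitors. Lysate protein measured by BCA, and equal protein run on 10% SDS–PAGE and transferred to PVDF. Blocked overnight in 5% milk/TBST, primary antibody 2 h, HRP secondary 1 h, ECL detection.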

MDA-MB-231 [34] = assay: Cell cycle arrest in human MDA-MB-231 cells assessed as accumulation at G2/M phase treated at 10 uM for 24 hrs measured after drug washout following 48 hrs growth recovery using propidium iodide staining by flow cytometry; type: functional, cell-based
How it was run: (§8)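 Exponentially growing cells exposed 24 h, then held a further 48 h in compound-free medium. Cells trypsinized, pelleted, PBS-washed, permeabilized in 70% ethanol, stained 30 min in the dark at room temperature with PI plus RNase, and analysed by flow cytometry. Phase percentages given after subtracting untreated control. Mean of triplicate experiments.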

MDA-MB-231 [35] = assay: Induction of apoptosis in human MDA-MB-231 cells assessed as decrease in caspase 7 protein level at 40 uM after 48 hrs by Western blotting; type: functional, cell-based; how it was run: as §7
MDA-MB-231 [36] = assay: Induction of apoptosis in human MDA-MB-231 cells assessed as increase in Bax protein level at 40 uM after 48 hrs by Western blotting; type: functional, cell-based; how it was run: as §7
MDA-MB-231 [37] = assay: Cell cycle arrest in human MDA-MB-231 cells assessed as accumulation at G2/M phase treated at 5 uM for 24 hrs measured after drug washout following 48 hrs growth recovery using propidium iodide staining by flow cytometry; type: functional, cell-based; how it was run: as §8
MDA-MB-231 [38] = assay: Induction of apoptosis in human MDA-MB-231 cells assessed as decrease in caspase 3 protein level at 40 uM after 48 hrs by Western blotting; type: functional, cell-based; how it was run: as §7

Row | Structure (SMILES) | inhibition [2] [%] | inhibition [3] [%] | inhibition [5] [%] | inhibition [6] [%] | IC50 (MDA-MB-231 [7]) [µM] | inhibition [8] [%] | IC50 (MCF7 [11]) [µM] | inhibition [12] [%] | Activity (MCF7 [14]) [%] | Activity (MCF7 [15]) [%] | viability at 10 µM (MCF7 [18]) [%] | Activity (MCF7 [24]) [%] | further results
1 | CC(=O)O[C@H]1C(=O)[C@@]2(C)[C@H]([C@H](OC(=O)c3ccccc3)[C@]3(O)C[C@H](OC(=O)[C@H](O)[C@@H](NC(=O)c4ccccc4)c4ccccc4)C(C)=C1C3(C)C)[C@]1(OC(C)=O)CO[C@@H]1C[C@@H]2O [PACLITAXEL] |  |  |  |  |  |  |  |  |  |  |  |  | IC50 [1]: > 50 µM
2 | CC(C)[C@H](CO)Nc1nc(Nc2ccc(C(=O)O)c(Cl)c2)c2ncn(C(C)C)c2n1 [PURVALANOL B] | 97 | 66 | 89 | 97 | > 100 | 22 | > 100 | 78 |  |  |  |  | Activity (MDA-MB-231 [4]): inactive; Activity (MCF7 [9]): inactive; Activity (MDA-MB-231 [10]): inactive; Activity (MDA-MB-231 [13]): inactive
3 | CC[C@H](CO)Nc1nc(Nc2ccc(C(=O)NCCNS(=O)(=O)c3cccc4c(N(C)C)cccc34)c(Cl)c2)c2ncn(C(C)C)c2n1 | 67 | 57 | 40 | 76 | 4.86 | 44 | 19.1 | 16 | 22.14 | 16.74 | 52.3 | 8.87 | Activity (MDA-MB-231 [16]): Active; Activity (MDA-MB-231 [17]): Active; Activity (MCF7 [19]): Active; Activity (MCF7 [20]): Active; Activity (MDA-MB-231 [21]): Active; Activity (MCF7 [22]): Active; Activity (MDA-MB-231 [23]): Active; Activity (MCF7 [25]): Active; Activity (MDA-MB-231 [26]): Active; Activity (MCF7 [27]): Active; Activity (MDA-MB-231 [28]): Active; Activity (MDA-MB-231 [29]): Active; Activity (MDA-MB-231 [30]): Active; Activity (MDA-MB-231 [31]): Active; Activity (MDA-MB-231 [32]): Active
4 | CC[C@H](CO)Nc1nc(NCc2ccccc2)c2ncn(C(C)C)c2n1 [SELICICLIB] |  | 26 |  |  | 54.6 | 19 |  |  | 6.56 | 13.2 | 73.1 | 7.13 | Activity (MDA-MB-231 [33]): inactive; Activity (MDA-MB-231 [34]): inactive; Activity (MDA-MB-231 [35]): inactive; Activity (MDA-MB-231 [36]): inactive; Activity (MDA-MB-231 [37]): inactive; Activity (MDA-MB-231 [38]): inactive
5 | CN(C)c1cccc2c(S(=O)(=O)NCCN)cccc12 [DANSYL ETHYLENEDIAMINE] |  |  |  |  | > 100 |  | > 100 |  |  |  |  |  | 
